The target in assay [1] is Muscarinic acetylcholine receptor. As to the kind of experiment: Inhibition of radioligand [3H]NMS binding to muscarinic receptor of rat brain.
In assay [2] the target is Delta-type opioid receptor (Rattus norvegicus, UniProt P33533). The experiment in a line: Inhibition of radioligand [3H]DADLE binding to rat brain delta receptor. Put shortly:
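Rat brain membranes; [3H]DADLE 1.7-2.5 nM, 3-4 h at 25 °C in 10 mM Tris-HCl pH 7.4 with 100 mM choline chloride, 3 mM MnCl2, 100 nM DAMGO to block mu sites, and protease inhibitor cocktail. Nonspecific binding with 20 μM levallorphan. 8-10 test drug concentrations, run twice; dilutions in Tris buffer with 1 mg/mL BSA.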

Assay [3] has as its target Mu-type opioid receptor (Rattus norvegicus, UniProt P33535). As to the kind of experiment: Inhibition of radioligand [3H]DAMGO binding to rat brain mu receptor. Put shortly:
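Rat brain membranes labelled with [3H]DAMGO (1-3 nM), incubated 4 h at 25 °C in 50 mM Tris-HCl pH 7.4 with protease inhibitor cocktail. Nonspecific binding defined by 20 μM levallorphan. Displacement by 8-10 test drug concentrations, done twice; drug dilutions in 10 mM Tris-HCl pH 7.4 containing 1 mg/mL BSA.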

A short description of assay [4]: Ratio of Ki values tested against sigma receptor and Mu receptor.
The test system of assay [5] is Glutamate NMDA receptor. The experiment in a line: Inhibition of radioligand [3H]TCP binding to PCP site in rat brain; No inhibition. Type of assay: tissue-based.
For assay [6], the target named is Kappa-type opioid receptor (Cavia porcellus, UniProt P41144). The experiment in a line: Inhibition of radioligand [3H]U-69593 binding to kappa 1 receptor of guinea pig brain. Put shortly: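 Guinea pig brain membranes pretreated with irreversible ligands BIT and FIT to deplete mu and delta sites. Nonspecific binding with 1 μM U69,593. 8-10 drug concentrations, run twice.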
Chain of Kappa-type opioid receptor (P41144 whole entry): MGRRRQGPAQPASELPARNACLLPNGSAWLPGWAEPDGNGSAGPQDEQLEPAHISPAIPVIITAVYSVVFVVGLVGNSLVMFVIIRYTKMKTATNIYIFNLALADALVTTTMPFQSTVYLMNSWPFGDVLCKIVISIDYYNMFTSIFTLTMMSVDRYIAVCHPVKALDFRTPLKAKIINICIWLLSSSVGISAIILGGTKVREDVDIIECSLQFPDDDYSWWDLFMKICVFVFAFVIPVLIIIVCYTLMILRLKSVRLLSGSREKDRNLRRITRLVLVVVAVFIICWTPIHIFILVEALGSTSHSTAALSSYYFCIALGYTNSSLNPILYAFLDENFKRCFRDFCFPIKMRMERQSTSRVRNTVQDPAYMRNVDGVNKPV

For assay [7], the target named is Glutamate NMDA receptor. The experiment in a line: Inhibition of radioligand [3H]TCP binding to rat brain PCP site.
Assay [8] concerns the target Glutamate NMDA receptor. The experiment in a line: Inhibition of radioligand [3H]TCP binding to PCP site in rat brain. It counts as tissue-based.

Each structure is given as a SMILES string.

Chain of Mu-type opioid receptor (P33535 whole entry): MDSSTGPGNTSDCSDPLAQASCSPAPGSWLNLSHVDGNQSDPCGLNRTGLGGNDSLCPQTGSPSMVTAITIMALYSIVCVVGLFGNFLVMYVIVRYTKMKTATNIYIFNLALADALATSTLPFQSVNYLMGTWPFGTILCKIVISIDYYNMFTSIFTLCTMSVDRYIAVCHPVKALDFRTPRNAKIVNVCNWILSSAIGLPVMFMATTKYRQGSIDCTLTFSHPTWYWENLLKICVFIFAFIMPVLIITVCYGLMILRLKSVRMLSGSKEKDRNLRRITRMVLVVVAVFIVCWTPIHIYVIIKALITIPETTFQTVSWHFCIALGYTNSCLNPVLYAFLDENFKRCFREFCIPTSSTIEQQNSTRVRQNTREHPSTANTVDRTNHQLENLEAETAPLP
Chain of Delta-type opioid receptor (P33533 whole entry): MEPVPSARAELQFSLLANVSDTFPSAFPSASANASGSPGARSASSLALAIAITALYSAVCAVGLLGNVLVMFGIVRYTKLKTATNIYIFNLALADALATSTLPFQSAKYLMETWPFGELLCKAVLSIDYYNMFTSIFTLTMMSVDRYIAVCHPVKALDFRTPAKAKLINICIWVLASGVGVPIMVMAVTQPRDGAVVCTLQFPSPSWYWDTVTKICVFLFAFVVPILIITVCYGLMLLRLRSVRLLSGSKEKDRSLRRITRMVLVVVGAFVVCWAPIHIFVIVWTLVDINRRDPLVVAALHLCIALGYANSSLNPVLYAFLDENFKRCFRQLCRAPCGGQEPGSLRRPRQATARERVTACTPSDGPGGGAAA

For the compound `C[N+]1(C)CCC2(c3cccc(O)c3)CC(=O)/C(=C/c3ccccc3)C1C2.[I-]` (stereo not drawn), the Ki in assay [1] is 14700 nM; in assay [2], more than 1000 nM; in assay [3], more than 700 nM; in assay [5], “Not Active”; in assay [6], more than 5000 nM. Besides, the Ratio in assay [4] was less than 7.7.
On to `COc1cccc(C23CCN(C)C(CC(=O)C2)C3)c1` (stereo not drawn), for which the Ki was 23300 nM in assay [1] and more than 100000 nM in assay [7].
Regarding `COc1cccc(C23CCN(C)C(C2)/C(=C\c2ccccc2)C(=O)C3)c1` (stereo not drawn), the Ki in assay [1] was 11600 nM; in assay [8], more than 50000 nM.
Consider `CN1CCC2(c3cccc(O)c3)CC(=O)CC1C2` (stereo in doubt), for which the Ki was 25300 nM in assay [1]; more than 100000 nM in assay [7]; 121 nM in assay [2]; 8.7 nM in assay [3]; 491 nM in assay [6].
Take `CN1CC[C@]2(c3cccc(O)c3)CC(=O)/C(=C/c3ccccc3)[C@H]1C2`: the Ki was 26000 nM in assay [1]; 735 nM in assay [2]; 37.6 nM in assay [3]; approximately 100000 nM in assay [8]; 1090 nM in assay [6].
The corresponding values for `CN1CC[C@@]2(c3cccc(O)c3)CC(=O)/C(=C/c3ccc(Cl)c(Cl)c3)[C@H]1C2` are 18600 nM, 271 nM, 4.5 nM, more than 100000 nM and more than 500 nM.
Consider `CN1CCC2(c3cccc(O)c3)CC(=O)/C(=C/c3ccc(Cl)c(Cl)c3)C1C2` (stereo not drawn), for which the Ki was 240 nM in assay [2], 6.1 nM in assay [3], more than 100000 nM in assay [8] and more than 500 nM in assay [6].
For the compound `CN1CCC2(c3cccc(O)c3)CC(=O)CC1C2` (stereo in doubt; 4), the Ki came out at 46400 nM in assay [1], 320 nM in assay [2], 5.5 nM in assay [3] and 1010 nM in assay [6].
Regarding `CN1CC[C@@]2(c3cccc(O)c3)CC(=O)/C(=C/c3ccc(Cl)c(Cl)c3)[C@@H]1C2`, the Ki in assay [1] was 50300 nM; in assay [2] it was more than 500 nM; in assay [3], 45.1 nM; in assay [8] it was more than 100000 nM; in assay [6], more than 500 nM.
Consider `CN1CCC2(c3cccc(O)c3)CC(=O)/C(=C/c3ccccc3)C1C2` (stereo not drawn), for which the Ki was 14400 nM in assay [1]; more than 500 nM in assay [2]; 33.9 nM in assay [3]; more than 100000 nM in assay [8]; 576 nM in assay [6].
The corresponding values for `CN1CC[C@@]2(c3cccc(O)c3)CC(=O)/C(=C/c3ccccc3)[C@@H]1C2` are 7400 nM, 1990 nM, 392 nM, more than 100000 nM and 889 nM.

One may read the Ki as the dissociation constant of the complex between target and ligand, obtained from inhibition or displacement. The low end stands for a stronger hold on the target, the high end for a looser hold on the target.

Source of the values: ChEMBL document CHEMBL1127468, “A marked change of receptor affinity of the 2-methyl-5-(3-hydroxyphenyl)morphans upon attachment of an (E)-8-benzylidene moiety: synthesis and evaluation of a new class of sigma receptor ligands” (J Med Chem, 1994).
